Here are results for 2 compounds from paper PMC10633881 (ACS Omega, 2023).

One series deals with MCF-7 cells. Briefly: Cell viability, CCK-8 method. The class given is cell-based, human. Particulars: 10 μM peptide, 24 h, CCK8. The essentials:
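MCF-7 cells (MEM, 10% FBS, 37 °C, 5% CO2) were seeded at 5×10^3 cells/well in 96-well plates. After 24 h, the medium was removed and replaced with MEM containing peptide. After 24 h at 37 °C, viability was read by CCK-8.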
(In general: Tetrazolium assays rely on reduction of a dye to a coloured formazan, in cell work by metabolically active cells.)

The test system of series [1] is K562 cells. The series can be described thus: Cell viability, CCK-8 method. In kind it is cell-based, human. Particulars: 10 μM peptide, 24 h, CCK8. In outline:
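K562 cells (IMDM, 10% FBS, 37 °C, 5% CO2) were seeded at 5×10^3 cells/well in 96-well plates. After 24 h, IMDM containing peptide was added without removing the medium. After 24 h at 37 °C, viability was read by CCK-8.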

A short description of the next series: Serum stability assay. The class given is in vitro ADME. To be noted: peptide solution (10 mM), 37 °C, supernatant analysed by RP-HPLC.
Series [2] concerns K562 cells. Briefly: LDH leakage assay. In kind it is cell-based, human. To be noted: 10 μM peptide, 24 h, serum-free medium. The essentials:
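K562 cells were seeded in 96-well plates for 24 h, then incubated 24 h with peptide in serum-free medium using a kit. Plates were spun at 400g for 5 min. Supernatant was mixed with LDH detection solution and shaken 30 min at room temperature, then read at 490 nm. Untreated wells = no leakage; LDH-releasing reagent = 100% leakage.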
(Release of lactate dehydrogenase indicates damage to the cell membrane.)

The subject of series [3] is cancer cells and murine fibroblasts. To be noted: read-out: antiproliferative activity IC50 values; against cancer cells and murine fibroblasts; cited from earlier work.

pIC50: −log10 of the molar value. Residues, ends and D or L forms follow the SMILES beside them. No end group written: not given here.

For orientation: pIC50 means −log10 of the IC50, conventionally taken in molar units.

As to `CCCCCCCCCC(=O)N[C@@H](Cc1ccccc1)C(=O)N[C@H](C(=O)NCC(=O)N[C@H](C(=O)N[C@@H](CC(C)C)C(=O)N[C@H](C(=O)N1CCC[C@H]1C(=O)N[C@@H](CC(C)C)C(=O)N[C@@H](C)C(=O)N[C@@H](CC(C)C)C(=O)NCC(=O)N[C@@H](C)C(=O)N[C@@H](CC(C)C)C(=O)N[C@H](C(=O)N[C@@H](CCCCN)C(=O)N[C@@H](CC(C)C)C(=O)N[C@@H](Cc1ccccc1)C(=O)N[C@@H](CCCCN)C(N)=O)[C@@H](C)O)[C@@H](C)CC)[C@@H](C)O)[C@@H](C)CC` [A-10] (HELM PEPTIDE1{[CCCCCCCCCC(=O)[*:2]].F.I.G.T.L.I.P.L.A.L.G.A.L.T.K.L.F.K.[am]}$$$$V2.0), the “anticancer activity in the preliminary screening, compared with F1, MCF-7 cells” value with MCF-7 cells is on record as “strongest anticancer activity”. In addition, the “anticancer activity in the preliminary screening, compared with F1, K562 cells” value in the series on K562 cells [1] is given as “strongest anticancer activity”. Also, the “peptide degraded after incubation in 10% serum for 1 h” value in the series “Serum stability assay” is given as “hardly degraded”. The “LDH leakage (cell membrane destruction)” value with K562 cells [2] is recorded as “stronger than that of F1”.

Consider “FIGTLIPLALGALTKLFK-NH2 [F1, Figainin 1, reference compound]”, for which the pIC50 in series [3] is 4.86 to 4.98. In addition, in the series on K562 cells [2], the “LDH leakage (cell membrane destruction)” value is recorded as “destroyed cell membranes”.
